Calls of active or inactive are those of the source.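 How the source made its calls, unless noted: active means inhibition of the reporter signal at or above 50%; inactive means inhibition below 50%.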

A short description of test [1]: inhibitors of TNFa-induced NFkB p65 translocation, primary screen, imaging, HUVEC, MLSMR starter and 10KST1 sets (AID 438;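 active means inhibition above 20% together with a positive visual image hit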;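 further: compound added about 3h40 before a 20 min TNFalpha stimulation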;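 on inhibition: signal is the nuclear over cytoplasmic p65 intensity ratio per well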). Conditions: HUVEC TNFa-induced p65 nuclear translocation; cell count: measured here: nuclei count (cytotoxicity indicator), at 2.08 µM; inhibition: at 2 µM, stronger effect = higher value, 0% TNFa-plus-vehicle, 100% no-TNFa wells.
Test [2] can be described thus: inhibitors of mutant huntingtin aggregation, primary screen, imaging, exon1htt(103Q)mCFP cells, high-content imaging (AID 483;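 active means visual image review flags a hit and inhibition of aggregation exceeds 20%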;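 further: compound exposure lasted 3 days before fixation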;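 on nuclei count: percent of the per-plate median nuclei count of sample wells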). Conditions: exon1htt(103Q)mCFP cell line, aggregate imaging, at 2 µM; inhibition of aggregation: stronger effect = higher value; nuclei count: measured here: cell count, toxicity.
Test [3] can be described thus: inhibitors of E-selectin induction by TNFa, primary screen, imaging, HUVEC, immunofluorescence, MLSMR starter and 10KST1 sets (AID 487;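 active means visually confirmed hit in the image check and inhibition above 20%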;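 on inhibition: signal is fraction of cell area covered by stained E-selectin grains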;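 on nuclei count: 100% = median nuclei count of all wells on the same plate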). Conditions: HUVEC TNFalpha-induced E-selectin immunofluorescence imaging, at 2 µM; inhibition: stronger effect = higher value; nuclei count: measured here: cell number, toxicity.
The target in test [4] is Voltage-gated potassium channel subunit beta-2 (Rattus norvegicus) (UniProt P62483). Nature of the test: KvBeta enzyme negative modulators, primary screen, biochemical, NADPH fluorescence (AID 622;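 active means fluorescence slope higher than the sample average by over 3 SD, cut at about -0.22 in these data, passing the limit was not always enough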;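 further: slope of raw intensity against log time taken from 70 to 1610 s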). Conditions: recombinant KvBeta, 4-cyanobenzaldehyde reduction, at 10 µM, stronger effect = higher value.
Test [5] has the same target. Description: KvBeta positive modulators, primary screen, biochemical, NADPH fluorescence (AID 623;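 active means NADPH fluorescence slope more negative than the mean of all samples by about 3 SD, 99.7% confidence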;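 further: fluorescence intensity change per second fitted from 20 to 320 s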). Conditions: Recombinant KvBeta, NADPH fluorescence decrease slope, 10 min; at 10 µM; stronger effect = lower value.
The target of test [6] is Muscarinic acetylcholine receptor M4 (Homo sapiens) (UniProt P08173). Description: compounds altering M4/GIRK thallium flux, either direction, primary screen, M4 allosteric agonist project, cell-based, HEK293 M4/GIRK, BTC-AM (AID 625;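 active means fluorescence slope after compound addition differing from the mean of all tested samples at 99.7% confidence, mostly higher but some lower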;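 further: thallium influx through GIRK channels coupled to M4 in HEK293 cells with BTC-AM dye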). Conditions: at 10 µM, actives lie on both sides. In outline: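 System: HEK293 cells with M4 receptor and GIRK channels | Incubation: Cells overnight at 37 °C, BTC-AM loading 1 h, reads 2 min total | Technique: Kinetic BTC-AM fluorescence sampled at 1 Hz, 10 s pre-addition baseline | Measure: Post-addition slope, 15–24 s, of baseline-normalized fluorescence | Control set: Carbachol positive, DMSO negative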

Test [7] is described as follows: inhibitors of Sendai virus-induced IRF3 signaling, primary screen, TLR/RLR signaling modifier project, cell-based, Sendai virus stimulus, luciferase, 10K MLSCN set (AID 602276;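 active means inhibition at or above 50% at 10 µM; inactive means inhibition below 50%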;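 further: firefly luciferase from ISG56 promoter only with Renilla not read in this screen; 0% = Sendai virus plus DMSO and 100% = medium plus DMSO without virus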). Conditions: HEK293 RL24 IRF3 luciferase reporter, at 10 µM, stronger effect = higher value. A general note: In a reporter assay the amount or activity of a reporter protein is the signal.
Test [8] in a line: inhibitors of poly I:C-induced TLR3 signaling, primary screen, cell-based, poly I:C stimulus, luciferase, 10K MLSCN set (AID 602277). Conditions: HEK293-TLR3 RL24 IRF3 luciferase reporter, at 10 µM, stronger effect = higher value.

Muscarinic acetylcholine receptor M4 (Homo sapiens), sequence (P08173 whole entry, looked up): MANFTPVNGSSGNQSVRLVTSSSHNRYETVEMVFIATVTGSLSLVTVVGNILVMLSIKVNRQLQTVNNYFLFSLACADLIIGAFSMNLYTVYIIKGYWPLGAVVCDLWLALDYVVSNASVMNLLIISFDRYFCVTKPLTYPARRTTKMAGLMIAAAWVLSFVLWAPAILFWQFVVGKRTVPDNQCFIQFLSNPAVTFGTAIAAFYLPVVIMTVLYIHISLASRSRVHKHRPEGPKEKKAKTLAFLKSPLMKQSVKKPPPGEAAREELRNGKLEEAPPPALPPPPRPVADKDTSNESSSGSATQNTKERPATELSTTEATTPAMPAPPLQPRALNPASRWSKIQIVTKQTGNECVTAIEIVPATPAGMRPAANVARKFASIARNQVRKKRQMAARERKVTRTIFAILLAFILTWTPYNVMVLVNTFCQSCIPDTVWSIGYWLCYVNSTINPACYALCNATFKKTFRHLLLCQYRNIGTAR
Voltage-gated potassium channel subunit beta-2 (Rattus norvegicus), sequence (P62483 whole entry, looked up): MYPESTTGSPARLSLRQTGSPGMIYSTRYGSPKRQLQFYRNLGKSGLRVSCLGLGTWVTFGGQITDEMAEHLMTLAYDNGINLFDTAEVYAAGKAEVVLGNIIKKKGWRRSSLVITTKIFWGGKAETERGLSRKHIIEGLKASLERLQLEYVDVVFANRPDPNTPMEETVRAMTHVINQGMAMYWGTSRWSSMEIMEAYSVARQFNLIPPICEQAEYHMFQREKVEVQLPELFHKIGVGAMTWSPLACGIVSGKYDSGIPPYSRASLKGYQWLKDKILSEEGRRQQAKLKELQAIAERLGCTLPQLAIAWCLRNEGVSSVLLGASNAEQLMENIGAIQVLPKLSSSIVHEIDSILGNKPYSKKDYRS

Consider `CCCN(CCC)S(=O)(=O)c1ccc(C(=O)Nc2nnc(-c3cccc(OC)c3)o2)cc1`, for which the cell count in test [1] was 345. For the same compound, the inhibition in test [1] is 1.4% (inactive); in test [3] it was 38.1% (inactive); in test [7], 27.3% (inactive); in test [8], 23.2% (inactive). Further, the inhibition of aggregation in test [2] was 13.6% (inactive). Moreover, the nuclei count in test [2] is 92.5%; in test [3], 107%. Also, the figures for the fluorescence slope in test [4] and in test [6] were -0.5 (inactive) and 0.0064 (inactive), respectively. For the same compound, the NADPH fluorescence slope in test [5] is -0.000148 (inactive).

Regarding `Cc1ccc(F)cc1NC(=O)c1cccc2nccnc12`, the cell count in test [1] was 532. For the same compound, the inhibition in test [1] was -45.9% (inactive); in test [3] it was -61% (inactive); in test [7], -11.7% (inactive); in test [8], -19.2% (inactive). The inhibition of aggregation in test [2] is -49.2% (inactive). The nuclei count in test [2] is 13.4%; in test [3], 108%. Also, the fluorescence slope in test [4] was -0.554 (inactive); in test [6] it was 0.00494 (inactive). For the same compound, the NADPH fluorescence slope in test [5] was 2e-05 (inactive).

As for `Cc1ccc(Cn2nnc3c(=O)[nH]c(C4CCN(C(=O)c5cccs5)CC4)nc32)cc1`, the cell count in test [1] is 430. Also, the inhibition in test [1] is 5.1% (inactive); in test [3], -71.2% (inactive); in test [7], 5.84% (inactive); in test [8], 10.8% (inactive). In addition, the inhibition of aggregation in test [2] is -16.4% (inactive). Further, the nuclei count came to 106% in test [2] and 109% in test [3]. The results for the fluorescence slope in test [4] and in test [6] were -0.546 (inactive) and 0.00572 (inactive), respectively. Besides, the NADPH fluorescence slope in test [5] is 1.3e-05 (inactive).

For the compound `CCS(=O)(=O)N1CCC(C(=O)NCc2cccs2)CC1`, the cell count in test [1] was determined as 683. Moreover, the inhibition is -5.9% (inactive) in test [1], -111% (inactive) in test [3], 5.97% (inactive) in test [7] and 13.7% (inactive) in test [8]. In addition, the inhibition of aggregation in test [2] was 12.4% (inactive). For the same compound, the figures for the nuclei count in test [2] and in test [3] were 77.5% and 102%, respectively. In addition, the fluorescence slope was -0.549 (inactive) in test [4] and 0.00636 (inactive) in test [6]. Moreover, in test [5], the NADPH fluorescence slope is -2e-05 (inactive).

As to `CCOC(=O)c1ccc(NC(=O)CCc2nc(-c3ccc(C)cc3)no2)cc1`, the cell count in test [1] was 368. In addition, the inhibition in test [1] is 0.7% (inactive); in test [3] it was -32.9% (inactive); in test [7], 11.4% (inactive); in test [8], -5.93% (inactive). The inhibition of aggregation in test [2] was 21.5% (inactive). For the same compound, the nuclei count in test [2] turned out to be 103%; in test [3] it was 116%. Besides, the fluorescence slope in test [4] is -0.556 (inactive); in test [6], 0.0041 (inactive). In addition, the NADPH fluorescence slope in test [5] is -2.2e-05 (inactive).

Regarding `O=C(CSc1nnnn1-c1ccccc1)Nc1nsc(-c2ccc(Cl)cc2)n1`, the cell count in test [1] is 449. In addition, the inhibition in test [1] was -4.1% (inactive); in test [3], 59.2% (inactive); in test [7], 15.4% (inactive); in test [8], 15.1% (inactive). Further, in test [2], the inhibition of aggregation was 17.3% (inactive). The nuclei count worked out at 95.1% in test [2] and 130% in test [3]. The values for the fluorescence slope in test [4] and in test [6] were -0.561 (inactive) and 0.00729 (inactive), respectively. The NADPH fluorescence slope in test [5] is -3.3e-05 (inactive).

Regarding `Nc1nc(CN2CCN(Cc3ccc4c(c3)OCO4)CC2)nc(Nc2ccccc2)n1`, the cell count in test [1] came to 652. In addition, the inhibition in test [1] is 6.8% (inactive); in test [3] it was -9.3% (inactive); in test [7], 10.9% (inactive); in test [8], 22.6% (inactive). Moreover, the inhibition of aggregation in test [2] was -1.8% (inactive). The nuclei count turned out to be 116% in test [2] and 115% in test [3]. In addition, the fluorescence slope in test [4] is -0.578 (inactive); in test [6] it was 0.00565 (inactive). The NADPH fluorescence slope in test [5] is -4.8e-05 (inactive).

Regarding `Cc1cc(-c2nc3ncccc3o2)ccc1N`, the cell count in test [1] worked out at 306. In addition, the inhibition in test [1] is -8.9% (inactive); in test [3] it was -35.5% (inactive); in test [7], -34.7% (inactive); in test [8], -101% (inactive). Also, in test [2], the inhibition of aggregation was 23.3% (inactive). For the same compound, the nuclei count in test [2] is 102%; in test [3], 99.8%. For the same compound, the fluorescence slope in test [4] is -0.0237 (inactive); in test [6] it was 0.00386 (inactive). Also, the NADPH fluorescence slope in test [5] was 9.6e-08 (inactive).

As to `CCn1c(=O)n(CC(=O)NCc2ccccc2OC)c(=O)c2ccccc21`, the cell count in test [1] was found to be 467. The inhibition was -30.1% (inactive) in test [1], -106% (inactive) in test [3], 18.2% (inactive) in test [7] and 23.1% (inactive) in test [8]. For the same compound, the inhibition of aggregation in test [2] is -16.5% (inactive). For the same compound, the nuclei count in test [2] was 100%; in test [3], 92%. Also, the fluorescence slope in test [4] was -0.555 (inactive); in test [6], 0.00528 (inactive). In addition, in test [5], the NADPH fluorescence slope was -4.7e-05 (inactive).

Regarding `Cc1c(NC(=O)C2CCCNC2=O)c(=O)n(-c2ccccc2)n1C` (centres undefined), the cell count in test [1] was found to be 394. The inhibition is -2.2% (inactive) in test [1], -36.5% (inactive) in test [3], 11.5% (inactive) in test [7] and 6.36% (inactive) in test [8]. Besides, in test [2], the inhibition of aggregation was -1.6% (inactive). The nuclei count turned out to be 101% in test [2] and 106% in test [3]. In addition, the fluorescence slope was -0.495 (inactive) in test [4] and 0.00472 (inactive) in test [6]. For the same compound, the NADPH fluorescence slope in test [5] was 3.2e-05 (inactive).

As for `[O-][n+]1onc2c1CCc1nnc(-c3ccccc3)cc1-2`, the cell count in test [1] was 320. Also, the inhibition in test [1] is -0.8% (inactive); in test [3] it was -7.3% (inactive); in test [7], -0.775% (inactive); in test [8] it was -6.53% (inactive). Further, the inhibition of aggregation in test [2] was 7.5% (inactive). Also, the results for the nuclei count in test [2] and in test [3] were 102% and 123%, respectively. Moreover, the fluorescence slope in test [4] was -0.598 (inactive); in test [6] it was 0.00387 (inactive). Further, the NADPH fluorescence slope in test [5] is 2.3e-05 (inactive).

As to `COC(=O)c1cc(NC(=O)C2CC=CCC2C(=O)O)cc(C(=O)OC)c1` (centres undefined), in test [1], the cell count stood at 800. The inhibition in test [1] was -6.9% (inactive); in test [3], 5.2% (inactive); in test [7] it was 9.55% (inactive); in test [8] it was 7.94% (inactive). The inhibition of aggregation in test [2] is -7.4% (inactive). The results for the nuclei count in test [2] and in test [3] were 108% and 97.7%, respectively. The fluorescence slope in test [4] was -0.536 (inactive); in test [6] it was 0.00439 (inactive). Further, the NADPH fluorescence slope in test [5] was -4.3e-05 (inactive).

Consider `CCOC(=O)c1c(NC(=O)c2ccoc2C)sc2c1CCC2`, for which the cell count in test [1] stood at 310. The inhibition was 0% (inactive) in test [1], -3.2% (inactive) in test [3], 15.7% (inactive) in test [7] and -10.1% (inactive) in test [8]. Also, the inhibition of aggregation in test [2] is -0.4% (inactive). The nuclei count in test [2] amounted to 96.2%; in test [3] it was 96.3%. Further, the results for the fluorescence slope in test [4] and in test [6] were -0.407 (inactive) and 0.00584 (inactive), respectively. In test [5], the NADPH fluorescence slope was -1.2e-05 (inactive).

`N#Cc1cn(CC(=O)N2CCCC2)c2ccccc12`: the cell count in test [1] came out at 391. Moreover, the inhibition in test [1] is 3% (inactive); in test [3], -18.5% (inactive); in test [7], 17.7% (inactive); in test [8], 22.5% (inactive). In addition, the inhibition of aggregation in test [2] is -10.4% (inactive). Also, the nuclei count in test [2] came to 108%; in test [3] it was 95.9%. The fluorescence slope in test [4] is -0.562 (inactive); in test [6], 0.00355 (inactive). Also, the NADPH fluorescence slope in test [5] was -6.6e-05 (inactive).

By inhibition is commonly meant the relative decrease from the control value, in per cent.

(Values after PubChem BioAssay.)
